From ChEMBL document CHEMBL4024799, “Synthesis and Biological Characterization of Aryl Uracil Inhibitors of Hepatitis C Virus NS5B Polymerase: Discovery of ABT-072, a trans-Stilbene Analog with Good Oral Bioavailability” (J Med Chem, 2018)
The source made the active and inactive calls. No cut-off for these calls is given here.

Legend:
[1] = AUC (infinity) in human at 80 mg administered as single dose; assay type: ADME; parameters: dose 80 mg, time infinity; settings: in vivo
Outline: (§1)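 Single oral doses of 80, 160 or 320 mg in healthy subjects; plasma concentration-time profiles reported as mean (+SD); Cmax and terminal phase half-life derived.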

[2] = Cmax in dog at 2.5 mg/kg, po; assay type: ADME, organism-based, Canis lupus familiaris; parameters: dose 2.5 mg/kg, route oral; settings: in vivo
Hepatitis C virus [3] = assay: Antiviral activity against HCV genotype 1b Con1 infected in human HuH7 cells harboring HCV subgenomic bicistronic replicon after 3 days in presence of 40% human plasma by luciferase reporter gene assay; assay type: functional, cell-based, Hepacivirus hominis; settings: genotype 1b Con1, Huh-7, 72 h
Outline: (§2)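 Subgenomic genotype 1a (H77) or 1b (Con1) replicons carrying firefly luciferase, transfected into Huh-7 cells. Replication inhibition was read as luciferase level in cell lysate on a luminometer and reported as EC50. Runs were done without human plasma or with 40% human plasma added, to assess inhibitor–protein binding.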

[4] = Plasma clearance in Sprague-Dawley rat at 5 mg/kg, iv; assay type: ADME, organism-based
Outline: (§3)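 Sprague-Dawley rats, n = 3 per experiment; solution in DMSO:PEG400 (1:9, v/v) given IV or oral; 5 mg/kg for both routes, and 30 mg/kg oral; plasma t1/2, Vss, clearance, Cmax, AUC and F% determined.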

Hepatitis C virus [5] = assay: Antiviral activity against HCV genotype 1 infected in human assessed as sustained virologic response at 400 mg administered once daily in combination with ABT-450/r and ribavirin; assay type: functional, Hepacivirus hominis
Outline: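 GT1-infected adults given 400 mg once daily together with ABT-450/ritonavir and ribavirin; sustained virologic response assessed 24 weeks after treatment.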

[6] = Inhibition of HCV genotype 3a NS5B RNA dependent RNA polymerase assessed as reduction in [3H]UTP incorporation in to RNA preincubated for 15 mins followed by [3H]UTP addition measured after 3 hrs by microbeta scintillation counting method; parameters: species or system Hepatitis C virus subtype 3a
[7] = Half life in Sprague-Dawley rat at 5 mg/kg, iv; assay type: ADME, organism-based; settings: in vivo; outline: as §3
Hepatitis C virus [8] = assay: Antiviral activity against HCV genotype 1a H77 infected in human HuH7 cells harboring HCV subgenomic bicistronic replicon after 3 days by luciferase reporter gene assay; assay type: functional, cell-based, Hepacivirus hominis; settings: genotype 1a H77, Huh-7, 72 h; outline: as §2
[9] = Volume of distribution at steady state in dog at 2.5 mg/kg, iv; assay type: ADME, organism-based, Canis lupus familiaris; settings: in vivo, read-out: Vdss
[10] = Oral bioavailability in dog at 30 mg/kg; assay type: ADME, organism-based, Canis lupus familiaris; settings: in vivo
Hepatitis C virus [11] = assay: Antiviral activity against HCV genotype 1a H77 infected in human HuH7 cells harboring HCV subgenomic bicistronic replicon after 3 days in presence of 40% human plasma by luciferase reporter gene assay; assay type: functional, cell-based, Hepacivirus hominis; settings: genotype 1a H77, Huh-7, 72 h; outline: as §2
[12] = test system: Hepatitis C virus (isolate H77); assay: Inhibition of HCV genotype 1a H77 NS5B RNA dependent RNA polymerase M414T mutant assessed as reduction in [3H]UTP incorporation in to RNA preincubated for 15 mins followed by [3H]UTP addition measured after 3 hrs by microbeta scintillation counting method
Outline: (§4)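 Standard NS5B polymerase inhibition assay using genotype 1a (H77) or 1b (BK) enzyme. RNA product formation was measured as ³H-UTP incorporated into RNA, read by scintillation counting. IC50 was calculated with a standard IC50 equation.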

[13] = Ratio of drug level in Sprague-Dawley rat liver to plasma at 5 mg/kg, po after 12 hrs; assay type: ADME, organism-based
Outline: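 Male/female not given; Sprague-Dawley rats, n = 3 per experiment, single 5 mg/kg oral dose given as a solution in DMSO:PEG400 (1:9, v/v). Drug concentrations measured in liver tissue and plasma at 12 h and 24 h post-dose; value reported as the liver-to-plasma concentration ratio.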

[14] = test system: Hepatitis C virus (isolate BK); assay: Inhibition of HCV genotype 1b BK NS5B RNA dependent RNA polymerase Y448H mutant assessed as reduction in [3H]UTP incorporation in to RNA preincubated for 15 mins followed by [3H]UTP addition measured after 3 hrs by microbeta scintillation counting method; outline: as §4
[15] = Drug level in dog liver at 2.5 mg/kg, po after 24 hrs; assay type: ADME, organism-based, Canis lupus familiaris; settings: read-out: Drug uptake
Outline: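 Dogs given oral doses; liver tissue and plasma drug levels measured at 12 and 24 h; liver:plasma ratio calculated.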

[16] = Oral bioavailability in Sprague-Dawley rat at 5 mg/kg; assay type: ADME, organism-based; settings: in vivo; outline: as §3
[17] = Half life in dog at 2.5 mg/kg, iv; assay type: ADME, organism-based, Canis lupus familiaris; settings: in vivo
Rattus norvegicus = assay: AUC in Sprague-Dawley rat at 30 mg/kg, po; assay type: ADME, organism-based; settings: in vivo; outline: as §3
[18] = Cmax in human at 80 mg administered as single dose; assay type: ADME; parameters: dose 80 mg; settings: in vivo; outline: as §1
[19] = Oral bioavailability in dog at 2.5 mg/kg; assay type: ADME, organism-based, Canis lupus familiaris; settings: in vivo
[20] = test system: Hepatitis C virus (isolate BK); assay: Inhibition of HCV genotype 1b BK NS5B RNA dependent RNA polymerase M414T mutant assessed as reduction in [3H]UTP incorporation in to RNA preincubated for 15 mins followed by [3H]UTP addition measured after 3 hrs by microbeta scintillation counting method; outline: as §4
[21] = Tmax in human at 160 mg administered as single dose; assay type: ADME; settings: in vivo
Hepatitis C virus [22] = assay: Antiviral activity against HCV genotype 1b Con1 infected in human HuH7 cells harboring HCV subgenomic bicistronic replicon after 3 days by luciferase reporter gene assay; assay type: functional, cell-based, Hepacivirus hominis; settings: genotype 1b Con1, Huh-7, 72 h; outline: as §2
[23] = Inhibition of HCV genotype 2a NS5B RNA dependent RNA polymerase assessed as reduction in [3H]UTP incorporation in to RNA preincubated for 15 mins followed by [3H]UTP addition measured after 3 hrs by microbeta scintillation counting method; parameters: species or system Hepatitis C virus subtype 2a
[24] = Tmax in human at 320 mg administered as single dose; assay type: ADME; settings: in vivo
[25] = AUC (infinity) in human at 160 mg administered as single dose; assay type: ADME; parameters: dose 160 mg, time infinity; settings: in vivo; outline: as §1
Canis familiaris = assay: AUC in dog at 30 mg/kg, po; assay type: ADME, organism-based, Canis lupus familiaris; settings: in vivo
[26] = Volume of distribution at steady state in Sprague-Dawley rat at 5 mg/kg, iv; assay type: ADME, organism-based; settings: in vivo, read-out: Vdss
Outline: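 Sprague-Dawley rats, n = 3 per experiment, each given a 5 mg/kg intravenous dose. The compound was formulated as a solution in DMSO:PEG400 (1:9, v/v). Plasma concentration–time data were used to derive pharmacokinetic parameters, including Vss.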

[27] = Ratio of drug level in dog liver to plasma at 2.5 mg/kg, po after 12 hrs; assay type: ADME, organism-based, Canis lupus familiaris
[28] = Tmax in human at 80 mg administered as single dose; assay type: ADME; settings: in vivo
[29] = Half life in human infected with HCV genotype 1 at 160 mg administered once daily for 2 days; assay type: ADME; settings: in vivo
Outline: (§5)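 HCV GT1-infected patients (N=4) given 160 mg once daily for 2 days; plasma Cmax, AUC and t1/2 determined.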

[30] = Half life in dog at 30 mg/kg, po; assay type: ADME, organism-based, Canis lupus familiaris; settings: in vivo
[31] = Cmax in Sprague-Dawley rat at 30 mg/kg, po; assay type: ADME, organism-based; parameters: dose 30 mg/kg, route oral; settings: in vivo; outline: as §3
[32] = Cmax in Sprague-Dawley rat at 5 mg/kg, po; assay type: ADME, organism-based; parameters: dose 5 mg/kg, route oral; settings: in vivo; outline: as §3
[33] = Terminal half life in human at 320 mg administered as single dose; assay type: ADME; settings: in vivo, read-out: beta t1/2 (converted); outline: as §1
[34] = Cmax in human infected with HCV genotype 1 at 160 mg administered once daily for 2 days; assay type: ADME; parameters: dose 160 mg; settings: in vivo; outline: as §5
[35] = Oral bioavailability in Sprague-Dawley rat at 30 mg/kg; assay type: ADME, organism-based; settings: in vivo; outline: as §3

## COc1c(/C=C/c2ccc(NS(C)(=O)=O)cc2)cc(-n2ccc(=O)[nH]c2=O)cc1C(C)(C)C [ABT-072]
[1]
  AUC(0-inf): 2440 ng·h/mL
[2]
  Cmax: 880 ng/mL
Hepatitis C virus [3]
  EC50: 2.4 nM
[4]
  clearance: 15 mL/min/kg
Hepatitis C virus [5]
  Activity: 91%
[6]
  IC50: 3000 nM
[7]
  half-life: 2.9 h
Hepatitis C virus [8]
  EC50: 1.1 nM
[9]
  Vd: 1.5 L/kg
[10]
  bioavailability: 61%
Hepatitis C virus [11]
  EC50: 19 nM
[12]
  inhibition: inactive
[13]
  Kp at 12 h: 71
[14]
  inhibition: inactive
[15]
  concentration at 24 h: > 1000 ng/g
[16]
  bioavailability: 44%
[17]
  half-life: 5.5 h
Rattus norvegicus
  AUC: 21600 ng·h/mL
[18]
  Cmax: 180 ng/mL
[19]
  bioavailability: 86%
[20]
  inhibition: inactive
[21]
  Tmax: 6.8 h
Hepatitis C virus [22]
  EC50: 0.3 nM
[23]
  IC50: 23000 nM
[24]
  Tmax: 8.8 h
[25]
  AUC(0-inf): 4640 ng·h/mL
Canis familiaris
  AUC: 124000 ng·h/mL
[26]
  Vd: 3.7 L/kg
[27]
  Kp at 12 h: 11
[28]
  Tmax: 5.1 h
[29]
  half-life: 8.56 h
[30]
  half-life: 9.6 h
[31]
  Cmax: 2000 ng/mL
[32]
  Cmax: 280 ng/mL
[33]
  half-life: 7.01 h
[34]
  Cmax: 415 ng/mL
[35]
  bioavailability: 63%
